Among the data in the array DNA melting data of Ke et al. (doi:10.1101/2024.01.08.574731) are Tm and folding enthalpy values, retold here.

A short description of data set [1]: melting temperature; fluorescence melt of hairpins on a sequencing array, two-state fit, raised by 9.35 °C to match UV melts. As to conditions: sodium 0.088 M. In short, it runs like this:
(§1)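 To match UV melts, fitted temperatures were raised by 9.35 °C. These fits were bootstrapped two-state models that gave melting temperature and folding enthalpy, combined by inverse variance over four replicates. The input was normalised Cy3 fluorescence of library hairpins with annealed Cy3 and quencher oligos on a sequenced MiSeq flow cell, imaged in 50 mM Na-HEPES pH 8.0, 25 mM NaCl in 2.5 °C steps up to 60 °C.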

Data set [2] is described as follows: folding enthalpy; higher = less favourable; fluorescence melt of hairpins on a sequencing array, two-state fit. As to conditions: sodium 0.088 M. In short, it runs like this:
as §1

GGACCCGCGAAAGCGTCC (((..(((....)))))): the Tm in data set [1] was 36.7 °C. Also, the folding enthalpy in data set [2] was -12.4 kcal/mol.

For GGACCGCGAAAGCGATCC (((.(((....))).))), the Tm in data set [1] was determined as 59 °C. Further, in data set [2], the folding enthalpy is -27.9 kcal/mol.

Consider GGACCGGCGAAAGCCTCC (((..(((....)))))), for which, in data set [1], the Tm is 27.5 °C. Also, the folding enthalpy in data set [2] is -10.2 kcal/mol.

As to GGACCGGGAAACCAGTCC ((((.((....)).)))), the Tm in data set [1] is 47.3 °C. Moreover, the folding enthalpy in data set [2] is -23.4 kcal/mol.

For GGACCGGGAAACCGGTTC (.(((((....))))).), the Tm in data set [1] came out at 59 °C. Moreover, the folding enthalpy in data set [2] is -22.3 kcal/mol.

Turning to GGACCGGGAAACTGGTCC (((((.(....).))))), the Tm in data set [1] was found to be 58.2 °C. The folding enthalpy in data set [2] was -44.9 kcal/mol.

For GGACCTCGAAAGAGTTCC (((.(((....))).))), in data set [1], the Tm turned out to be 45 °C. Moreover, the folding enthalpy in data set [2] is -27.2 kcal/mol.

As to GGACCTGGAAACAAGTCC ((((.((....)).)))), the Tm in data set [1] was found to be 38.7 °C. In addition, the folding enthalpy in data set [2] is -23.5 kcal/mol.

GGACGACGAAAGTCTTCC (((.(((....))).))): the Tm in data set [1] turned out to be 48.9 °C. Moreover, the folding enthalpy in data set [2] is -27.1 kcal/mol.

With GGACGAGAAATCGTCC ((((((....)))))), the Tm in data set [1] amounted to 60.2 °C. The folding enthalpy in data set [2] is -47 kcal/mol.

GGACGCGAAAGCGAGTCC ((((((....)))..))): in data set [1], the Tm stood at 55.4 °C. Also, the folding enthalpy in data set [2] is -21 kcal/mol.

For the sequence GGACGCGAAAGCGATTCC ((((((....)))..))), in data set [1], the Tm worked out at 36.5 °C. For the same sequence, the folding enthalpy in data set [2] was -11 kcal/mol.

With GGACGCGAAAGCGCATCC ((((((....)))..))), the Tm in data set [1] was 34.5 °C. Further, the folding enthalpy in data set [2] is -10.1 kcal/mol.

In the case of GGACGCGAAAGCGCCTCC ((((((....)))..))), the Tm in data set [1] is 60.2 °C. Also, the folding enthalpy in data set [2] was -11.6 kcal/mol.

Consider GGACGCGAAAGCGGGTCC ((((((....)))..))), for which the Tm in data set [1] stood at 54.2 °C. Besides, the folding enthalpy in data set [2] is -14 kcal/mol.

As for GGACGTCGAAAGACATCC (((.(((....))).))), the Tm in data set [1] is 47.3 °C. Further, the folding enthalpy in data set [2] is -26.5 kcal/mol.

For the sequence GGACGTCGAAAGACCTCC (((.(((....))).))), the Tm in data set [1] was 41.2 °C. Further, the folding enthalpy in data set [2] was -22.3 kcal/mol.

Turning to GGACTACCGAAAGGTTCC (((..(((....)))))), the Tm in data set [1] worked out at 32.8 °C. Moreover, the folding enthalpy in data set [2] was -11.2 kcal/mol.

As to GGACTCGAAAGAGACTCC ((((((....)))..))), the Tm in data set [1] came out at 36 °C. Also, in data set [2], the folding enthalpy was -11.6 kcal/mol.

For the sequence GGACTCGAAAGAGATTCC ((((((....)))..))), in data set [1], the Tm was 25.6 °C. Also, the folding enthalpy in data set [2] was -11.3 kcal/mol.

On to GGACTCGAAAGAGCGTCC ((((((....)))..))), for which the Tm in data set [1] was found to be 32 °C. The folding enthalpy in data set [2] is -16 kcal/mol.

As for GGACTCGCGAAAGCGTCC (((..(((....)))))), the Tm in data set [1] stood at 39.1 °C. The folding enthalpy in data set [2] was -13.1 kcal/mol.

Regarding GGACTCGGAAACGAGTTC (.(((((....))))).), the Tm in data set [1] came out at 53.6 °C. Besides, in data set [2], the folding enthalpy is -38.3 kcal/mol.

Turning to GGACTCGGAAACGGGTTC (.((.((....)).)).), the Tm in data set [1] came out at 40.2 °C. Moreover, the folding enthalpy in data set [2] was -25.7 kcal/mol.

Turning to GGACTGCCGAAAGGCTCC (((..(((....)))))), in data set [1], the Tm stood at 34.7 °C. In data set [2], the folding enthalpy is -10.2 kcal/mol.

For the sequence GGACTGCGAAAGCATCC (((.(((....)))))), the Tm in data set [1] was found to be 41.8 °C. Besides, in data set [2], the folding enthalpy is -13.5 kcal/mol.

Turning to GGACTGCGAAAGCATTCC (((.(((....))).))), the Tm in data set [1] was determined as 48.5 °C. For the same sequence, in data set [2], the folding enthalpy is -29.8 kcal/mol.

With GGACTGGGAAACCAATCC (((.(((....))).))), in data set [1], the Tm is 36 °C. In addition, in data set [2], the folding enthalpy is -28 kcal/mol.

As to GGACTGGGAAACCAGCCC ((.((((....)))).)), the Tm in data set [1] was 50.4 °C. Further, the folding enthalpy in data set [2] is -20.5 kcal/mol.

GGACTGTCGAAAGACTCC (((..(((....)))))): the Tm in data set [1] is 21.5 °C. The folding enthalpy in data set [2] is -5.54 kcal/mol.

In the case of GGACTTCGAAAGAAATCC (((.(((....))).))), the Tm in data set [1] was determined as 37.3 °C. In data set [2], the folding enthalpy was -26.6 kcal/mol.

GGACTTGGAAACAAATCC (((.(((....))).))): the Tm in data set [1] came to 35.3 °C. For the same sequence, the folding enthalpy in data set [2] was -12.4 kcal/mol.

Consider GGACTTGGAAACGAGTTC (.(((.(....).))).), for which the Tm in data set [1] came to 32.9 °C. Moreover, the folding enthalpy in data set [2] was -21.5 kcal/mol.

Regarding GGAGAACCGAAAGGTTCC (((..(((....)))))), the Tm in data set [1] amounted to 43.1 °C. Moreover, the folding enthalpy in data set [2] was -9.16 kcal/mol.

In the case of GGAGAACGAAAGTTGTCC (((.(((....))).))), the Tm in data set [1] worked out at 51.5 °C. In data set [2], the folding enthalpy was -34.6 kcal/mol.

Turning to GGAGAAGAAATTCTCC ((((((....)))))), the Tm in data set [1] was determined as 47.7 °C. Further, the folding enthalpy in data set [2] was -27.7 kcal/mol.

Consider GGAGAAGGAAACTTCCCC ((.((((....)))).)), for which, in data set [1], the Tm is 35.2 °C. In data set [2], the folding enthalpy was -16.8 kcal/mol.
